An excerpt weighted towards active compounds, which were near 2.5% of everything screened.
PMI act hi M6P = increases human PMI activity with near-saturating mannose 6-phosphate | activation factor at 20 µM | AID 1216 | 0.34% of 190,000 active | coupled PMI enzyme assay, resazurin fluorescence, 20 min; hits give high values; 1 = untreated enzyme, 0 = substrate-free blank;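 active = activation factor of 2 or more at 20 µM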
Target sequence (P34949 whole entry, looked up): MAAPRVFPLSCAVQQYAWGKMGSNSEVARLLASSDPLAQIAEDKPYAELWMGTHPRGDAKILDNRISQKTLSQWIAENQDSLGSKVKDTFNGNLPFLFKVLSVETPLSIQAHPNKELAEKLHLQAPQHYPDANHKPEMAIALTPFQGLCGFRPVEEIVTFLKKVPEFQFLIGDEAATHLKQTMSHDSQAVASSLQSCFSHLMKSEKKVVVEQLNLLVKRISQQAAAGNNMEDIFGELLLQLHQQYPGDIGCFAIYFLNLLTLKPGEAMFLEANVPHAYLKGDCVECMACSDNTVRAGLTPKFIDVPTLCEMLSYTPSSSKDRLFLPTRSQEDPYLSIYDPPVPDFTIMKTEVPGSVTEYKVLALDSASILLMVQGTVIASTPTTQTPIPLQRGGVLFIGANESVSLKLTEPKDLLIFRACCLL
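Technique: Diaphorase-driven resazurin-to-resorufin fluorescence, excitation 544, emission 590 nm | Assay system: Human PMI in coupled enzyme assay | Times: Enzyme reaction with compound 20 min at room temperature | Medium: HEPES-buffered pH 7.4 with magnesium and detergent | Reagent: Mannose-6-phosphate 1.0 mM (near-saturating) plus 0.22 mM NADP+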
FLuc stim CS = affects firefly luciferase, flagging false hits in luciferase stimulation screens; P08659; ATPlite luciferase biochemical, luminescence, 10 min; 0 = ATP-free wells, 1 = DMSO control; activation factor at 10 µM; 200,000 tested, under 10 active;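 active = luciferase activation factor, scaled between plate controls, of at least 2 with compound at 10 µM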
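Material: luciferase plus luciferin reagent, cell-free. Medium: PBS buffer for ATP. Also added: ATP substrate, dispensed from a 10.24 µM working solution in PBS. Doses: test compounds dosed from 2 mM stocks in 100% DMSO. Incubation: 10 min post-reagent at room temperature. Technique: light output (luminescence). Read-out basis: luminescence gain marking luciferase activators.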
FLuc inh counter = counter-screen for luciferase assay inhibitors: firefly luciferase inhibition; P08659; ATPLite firefly luciferase biochemical luminescence, 10 min; inhibition, % at 10 µM; 1.5% of 200,000 active; AID 1006;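 active = inhibition above about 50% when tested at 10 µM, limit read from the data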
Diaph act CS = activates diaphorase or chemically reduces, flagging diaphorase assay artifacts; Diaphorase/resazurin coupled assay, resorufin fluorescence, 16 min; hits give high values; 1 = vehicle wells, 0 = NADH-free wells; activation factor at 20 µM; 0.005% of 190,000 active;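 active = diaphorase activity raised at least twofold by the compound at 20 µM; inactive = activation factor below 2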
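System – purified diaphorase enzyme from Clostridium kluyveri · Input – enzyme 0.07 U/mL final · Also added – final NADH 0.114 mM, resazurin 0.1 mM · Measured by – fluorescence of resorufin, 544 nm excitation, 590 nm emission · Timing – 16 min enzyme reaction, ambient temperature · Measure – resorufin increase flagging diaphorase activators or reducers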
PMI activator = increases human mannose-6-phosphate isomerase activity. AID 1214. 0.005% of 190,000 active. purified human PMI, coupled resazurin fluorescence, 20 min; hits give high values; 1 = vehicle control, 0 substrate-free wells. activation factor at 20 µM;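 active = activation factor of 2 or more at 20 µM, relative to plate controls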
Diaphorase inh = inhibits diaphorase or chemically oxidizes, flagging diaphorase assay artifacts; diaphorase resazurin-to-resorufin fluorescence, NADH, 16 min; bacterial (C. kluyveri) enzyme, not human; inhibition, % at 20 µM; 0.69% of 190,000 active; AID 1217;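 active = primary screen inhibition at 20 µM above a set limit, cut at about 50% in these data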
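Test system: Clostridium kluyveri diaphorase enzyme / Quantity: diaphorase at 0.14 U/mL in enzyme working solution / Incubation: 16-min room-temperature incubation before reading / Benchmarks: NADH-free wells as positive control, DMSO-only neutral wells / Signal: resorufin fluorescence 544/590 nm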
Numbers stand for hits; . = inactive; / = no result shown.

SMILES | PMI act hi M6P | FLuc stim CS | FLuc inh counter | Diaph act CS | PMI activator | Diaphorase inh
Cc1c(CCO)c(=O)n(-c2ccccc2)n1S(=O)(=O)c1c(Cl)cc(Cl)cc1Cl | . | . | . | . | . | .
CC(C)CNC(=O)c1cccc(NC(=O)COc2cccc([N+](=O)[O-])c2)c1 | . | . | . | . | . | .
O=C(O)c1c2c(nc3ccccc13)/C(=C/c1ccc(O)cc1)CC2 | . | . | 96 | . | . | 69
COc1ccc2nc(Cl)c(/C=N/Nc3ccccn3)cc2c1 | . | . | 79.2 | . | . | .
Cc1ccc(NN=C2c3ccccc3-c3ccccc32)cc1 | 2.2 | . | . | . | . | .
CCOC(=O)C(=NC1CCS(=O)(=O)C1)NNc1ccc(Br)cc1 (configuration not stated) | 2.4 | . | . | . | . | .
Cc1nnc(SCC(=O)NCc2ccccc2Cl)[nH]c1=O | . | . | . | . | . | .
Cc1cccc(/C=N/n2c(-c3cc(-c4ccccc4)n[nH]3)n[nH]c2=S)c1 | . | . | . | . | . | .
CC(=O)c1ccc(N2Cc3ccccc3/C2=N\C(=O)Nc2ccc(Cl)cc2)cc1 | . | . | . | . | . | .
CC(=O)Nc1ccc(Oc2ccc(NC(C)=O)c(NC(C)=O)c2)cc1 | . | . | . | . | . | .
CC(=O)Nc1ccc2c(c1)OCCOCCOc1cc(NC(C)=O)ccc1OCCOCCOCCO2 | . | . | . | . | . | .
CNC(=O)c1cc2cc(OC)ccc2oc1=N | . | . | . | . | . | .
O=C(c1ccccc1)c1cccs1 | . | . | . | . | . | .
COc1cc(/C=N/NC(=O)c2cn(-c3cccc(C)n3)cn2)ccc1O | . | . | . | . | . | .
COc1ccc(C(=O)N/N=C/c2cccc3cccnc23)cc1 | . | . | 58.9 | . | . | .
Cc1ccc(/C=C/C(=O)NC2=NCCS2)cc1 | . | . | 86 | . | . | .
COc1cc(C(=O)OCC(=O)NCCN2C(=O)CSC2=O)ccc1OCc1c(C)noc1C | . | . | . | . | . | .
Oc1ccc(-c2cn3c(n2)SCC3)cc1 | . | . | . | . | . | .
C=CCNS(=O)(=O)c1ccc(OCC(=O)OC)cc1 | . | . | . | . | . | .
c1ccc(Cn2nnnc2C(c2ccccc2)N2CCN(c3nc4ccccc4s3)CC2)cc1 (configuration not stated) | . | . | . | . | . | .
C/C(=N\NC(=O)c1cccc([N+](=O)[O-])c1)c1ccncc1 | . | . | . | . | . | .
Cc1ccccc1-c1nnn(CC(=O)Nc2cccc(S(N)(=O)=O)c2)n1 | . | . | . | . | . | .
Clc1ccc2nc3c4ccccc4cnn3c2c1 | . | . | 63 | . | . | .
CC[n+]1c(/C=C(\C)OC)sc2ccccc21 | . | . | . | . | . | .
CCOC(=O)C1=C(C)N(C)C(=O)NC1c1cc2c(cc1[N+](=O)[O-])OCO2 (configuration not stated) | . | . | . | . | . | 67
SMILES | PMI act hi M6P | FLuc stim CS | FLuc inh counter | Diaph act CS | PMI activator | Diaphorase inh
CC(C)(C)c1ccc(/C=C/C(=O)NC2=NCCS2)cc1 | . | . | . | . | . | .
O=C(NNS(=O)(=O)c1ccccc1F)c1sccc1-n1cccc1 | . | . | . | . | . | .
CC(=O)Nc1cccc(C(=O)OCC(=O)c2ccccc2Cl)c1 | . | . | 82.3 | . | . | .
CC(=O)Nc1ccc(S(=O)(=O)N2CCN(c3cnn(C)c(=O)c3Cl)CC2)cc1 | . | . | . | . | . | .
O=C(NCCO)Nc1ccc2nc(-c3ccco3)c(-c3ccco3)nc2c1 | . | . | . | . | . | 74
CS/C(N)=N/N=C/c1ccc([N+](=O)[O-])cc1 | 2.5 | . | . | . | . | .
CC(C)(C)OC(=O)N/N=C/c1cccc([N+](=O)[O-])c1 | . | . | 78.7 | . | . | .
